Data taken from paper PMC9401544 (Clinical Cancer Research, 2021).

Columns and labels:
[1] = test system: patients with advanced solid tumors (TGCT and non-TGCT cohorts); experiment: Safety: adverse events, laboratory assessments, ECG; assay type: in vivo, human
patients with TGCT = conditions: cited from earlier work
[2] = test system: patients with advanced solid tumors (TGCT and non-TGCT cohorts); experiment: Drug exposure: treatment duration, dose reductions, drug holidays; assay type: in vivo, human
How it was run: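 Adult patients at 12 US centres took 1,000 mg/day (600 mg morning, 400 mg evening) until progression or unacceptable toxicity. Dose changes, usually in 200 mg/day steps, and temporary holds for toxicity or other reasons were allowed. Exposure was tallied to the 31 January 2018 cutoff. Months were computed as days divided by 30.4167.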

[3] = test system: tenosynovial giant cell tumor (TGCT); experiment: Tumor response by RECIST 1.1; assay type: in vivo, human
[4] = test system: tenosynovial giant cell tumor (TGCT); conditions: patients with TGCT, usually; cited from earlier work
[5] = test system: tenosynovial giant cell tumor (TGCT); conditions: 3 of the 4 TGCT patients; cited from earlier work
[6] = test system: advanced solid tumors (MEC, GIST, ATC, malignant effusions, miscellaneous tumor types); assay type: in vivo, human
How it was run: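 Adults with advanced, incurable tumours received 1,000 mg/day, split 600 mg morning and 400 mg evening, continued to progression or unacceptable toxicity. Response was assessed locally by imaging at baseline and every 2 months per RECIST version 1.1, with readings not blinded to visit order. Data cutoff was 31 January 2018.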

[7] = 13 TGCT subjects that remained on treatment, as of February 2021

SMILES: FC(F)(F)c1ccc(CNc2ccc(Cc3c[nH]c4ncc(Cl)cc34)cn2)cn1 [pexidartinib]
- cases meeting Hy's law criteria ([1]; all 91 patients): no cases that met criteria for Hy's law
- decreases in platelets, hemoglobin, white blood cells (neutrophils, lymphocytes): grade ([1]; all patients): generally grade 2 or less
- electrocardiogram abnormalities ([1]; all patients): No patient had clinically significant electrocardiogram abnormalities
- AST increase, treatment-related AE of grade ≥ 3 ([1]; non-TGCT patients): 4%
- fatigue, treatment-related AE of grade ≥ 3 ([1]; non-TGCT patients): 6%
- hypophosphatemia, treatment-related AE of grade ≥ 3 ([1]; non-TGCT patients): 4%
- patients with grade 3 elevations in aminotransferase levels ([1]; of the 91 patients): 6 patients
- alanine aminotransferase increase, grade ≥ 3 treatment-related AE ([1]; patients with TGCT): 10%
- aspartate aminotransferase (AST) increase, grade ≥ 3 treatment-related AE ([1]; patients with TGCT): 8%
- hypophosphatemia, grade ≥ 3 treatment-related AE ([1]; patients with TGCT): 10%
- nausea, treatment-related AE ([1]; patients with TGCT): 56%
- periorbital edema, treatment-related AE ([1]; patients with TGCT): 39%
- pruritus, treatment-related AE ([1]; patients with TGCT): 31%
- time of presentation of serious liver toxicity (patients with TGCT; all cases, weeks of treatment): ≤ 8 weeks
- isolated aminotransferase elevations, share of hepatic adverse reactions (patients with TGCT; long-term treatment): > 90%
- patients who had a drug holiday ([2]; of the 39 patients with TGCT): 27 (69%) n (%)
- patients who required dose reduction ([2]; of the 39 patients with TGCT): 24 (62%) n (%)
- patients who experienced a drug holiday ([2]; of the 91 patients): 40 (44%) n (%)
- patients who required dose reduction ([2]; of the 91 patients): 30 (33%) n (%)
- median DOR [3, 7]: 1,529 days
- median PFS [3, 7]: 1,764 days
- patients with TGCT who achieved a response, RECIST 1.1 ([3]; CR + PR, of 39 FAS): 24 patients
- PR, RECIST 1.1 ([3]; TGCT): 22 patients
- complete response (CR), RECIST 1.1 ([3]; TGCT): 2 patients
- patients who progressed while on therapy, modified tumor response criteria ([3]; TGCT): 3 patients
- patients with SD that lasted for at least 6 months, RECIST 1.1 ([3]; TGCT): 8 patients
- patients with at least a 50% reduction in sum of longest tumor diameter ([3]; TGCT): Fifteen
- disease control rate (DCR = CR + PR + SD), RECIST 1.1 ([3]; TGCT FAS (n = 39)): 82%
- disease control rate (DCR = CR + PR + SD), RECIST 1.1 ([3]; TGCT efficacy-evaluable (n = 37)): 86%
- objective response rate (ORR), RECIST 1.1 per local reading ([3]; TGCT efficacy-evaluable population (n = 37)): 65%
- 25th percentile for duration of response (DOR) ([3]; TGCT, RECIST 1.1): 943 days
- ORR, RECIST 1.1 ([3]; both the FAS and efficacy-evaluable TGCT populations): over 60%
- time to radiologic response [4]: ≤ 4 months
- RECIST response in patients who had previously received other TKI treatment [5]: 75%
- patients with prolonged (>6 months) SD ([6]; non-TGCT): 6 patients
- median progression-free survival (PFS) ([6]; non-TGCT patients): 56 days
- patients with partial response (PR) ([6]; non-TGCT population (n = 52)): 1 patients
- patients with stable disease (SD) as best response ([6]; non-TGCT population (n = 52)): Fifteen
